Molecules are shown by their SMILES.

Here are results for twelve compounds from ChEMBL document CHEMBL1177686, “Constrained peptidomimetics as antiplasmodial falcipain-2 inhibitors” (Bioorg Med Chem, 2010).

In experiment [1] the target is T1, Falcipain 2 (Plasmodium falciparum, UniProt Q9N6S8).
T1 sequence (Q9N6S8 whole entry): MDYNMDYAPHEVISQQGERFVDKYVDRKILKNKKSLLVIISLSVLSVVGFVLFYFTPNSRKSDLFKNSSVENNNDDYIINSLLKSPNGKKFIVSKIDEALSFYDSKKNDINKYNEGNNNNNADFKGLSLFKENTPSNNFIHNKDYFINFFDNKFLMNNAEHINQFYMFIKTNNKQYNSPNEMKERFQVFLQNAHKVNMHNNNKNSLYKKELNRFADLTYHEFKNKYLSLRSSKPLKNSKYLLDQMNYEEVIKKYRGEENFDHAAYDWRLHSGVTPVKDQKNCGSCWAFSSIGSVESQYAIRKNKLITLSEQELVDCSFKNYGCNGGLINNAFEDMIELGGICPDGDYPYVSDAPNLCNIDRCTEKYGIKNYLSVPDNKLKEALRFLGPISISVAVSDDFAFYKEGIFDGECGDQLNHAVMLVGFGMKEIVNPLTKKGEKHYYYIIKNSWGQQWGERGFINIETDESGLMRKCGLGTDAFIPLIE
Description: Inhibition of Plasmodium falciparum recombinant falcipain-2 after 10 min.

Experiment [2] deals with Rhodesain (Trypanosoma brucei rhodesiense, UniProt Q95PM0). Description: Inhibition of Trypanosoma brucei rhodesiense rhodesain after 10 mins. A digest of the protocol:
(§1)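 Rhodesain with Cbz-Phe-Arg-AMC 10 µM in 100 mM sodium acetate pH 5.5, 10 mM DTT. Fluorescence (ex 365/em 460 nm) read continuously for 10 min at increasing inhibitor levels, duplicate runs. Kiapp and kinac from hyperbolic kobs fit, corrected to Ki using Km 0.9 µM. k2nd as kinac/Ki, or from kobs/[I] when linear. Dixon plot if time-independent.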

In experiment [3] the target is T2, Procathepsin L (Homo sapiens, UniProt P07711). Description: Inhibition of human cathepsin L. Put shortly: (§2)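 Cathepsin L assay on Cbz-Phe-Arg-AMC 5 µM. […] Second-order constant k2nd taken as kinac/Ki.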
Target sequence in this assay (P07711 whole entry): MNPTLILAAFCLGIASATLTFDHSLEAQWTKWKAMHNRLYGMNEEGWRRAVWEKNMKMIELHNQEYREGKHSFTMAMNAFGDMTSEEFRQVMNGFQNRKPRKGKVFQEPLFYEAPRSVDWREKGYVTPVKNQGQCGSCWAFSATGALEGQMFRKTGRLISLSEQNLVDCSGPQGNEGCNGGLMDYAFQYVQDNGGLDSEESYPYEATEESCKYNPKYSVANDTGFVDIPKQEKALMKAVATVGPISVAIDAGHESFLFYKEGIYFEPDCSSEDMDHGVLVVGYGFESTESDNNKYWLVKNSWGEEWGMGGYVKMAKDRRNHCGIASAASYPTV
In experiment [4] the target is Rhodesain (Trypanosoma brucei rhodesiense) (UniProt Q95PM0). Description: Ratio of Kinact to Ki for Trypanosoma brucei rhodesiense rhodesain after 10 mins. Put shortly: as §1
Chain of Rhodesain (Trypanosoma brucei rhodesiense) (Q95PM0 1-450): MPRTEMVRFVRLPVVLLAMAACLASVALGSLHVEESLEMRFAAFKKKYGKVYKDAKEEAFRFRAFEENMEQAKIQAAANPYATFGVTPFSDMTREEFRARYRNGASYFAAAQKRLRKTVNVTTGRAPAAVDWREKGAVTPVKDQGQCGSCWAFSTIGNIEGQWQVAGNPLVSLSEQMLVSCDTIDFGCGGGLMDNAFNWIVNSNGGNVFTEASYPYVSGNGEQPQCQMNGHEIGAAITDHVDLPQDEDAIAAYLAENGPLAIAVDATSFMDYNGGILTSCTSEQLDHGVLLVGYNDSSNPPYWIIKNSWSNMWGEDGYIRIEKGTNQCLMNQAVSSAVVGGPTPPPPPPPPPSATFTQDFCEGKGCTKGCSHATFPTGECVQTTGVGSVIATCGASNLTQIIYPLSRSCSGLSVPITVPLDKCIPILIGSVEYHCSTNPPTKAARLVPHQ
The target in experiment [5] is T3, Falcipain 2 (Plasmodium falciparum) (UniProt Q9N6S8).
T3 sequence (whole entry): T1 sequence (Q9N6S8 whole entry)
Nature of the experiment: Ratio of Kinact to Ki for Plasmodium falciparum recombinant falcipain-2 after 10 min.

Experiment [6] can be described thus: Selectivity ratio of Ki for Plasmodium falciparum recombinant falcipain-2 to Ki for Trypanosoma brucei rhodesiense rhodesain.
Experiment [7] relates to Plasmodium falciparum. Nature of the experiment: Antiplasmodial activity against Plasmodium falciparum FCBR infected in human erythrocytes assessed as parasite viability. It is filed as functional, organism-based. To be noted: FCBR/Columbia. A digest of the protocol:
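P. falciparum FCBR kept in human A Rh+ erythrocytes, RPMI 1640 with 25 mM HEPES, 20 mM bicarbonate, 0.5% AlbuMAX I, 2.5% hematocrit, 37 °C, 94% N2/1% O2/5% CO2. Early-stage parasites plated at 1% parasitemia with compound (DMSO stock diluted 10-fold in 50% ethanol), 100-0.0488 µM, quadruplicates. Ethanol-only negative and 2 µM chloroquine positive controls. Viability assayed by a published method.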

Experiment [8] addresses Cathepsin B (Homo sapiens, UniProt P07858). Description: Inhibition of human cathepsin B.
Experiment [9] addresses T2, Procathepsin L. Description: Ratio of Kinact to Ki for human cathepsin L. A digest of the protocol:
as §2
Target sequence in this assay (P07711 114-333 limits assumed): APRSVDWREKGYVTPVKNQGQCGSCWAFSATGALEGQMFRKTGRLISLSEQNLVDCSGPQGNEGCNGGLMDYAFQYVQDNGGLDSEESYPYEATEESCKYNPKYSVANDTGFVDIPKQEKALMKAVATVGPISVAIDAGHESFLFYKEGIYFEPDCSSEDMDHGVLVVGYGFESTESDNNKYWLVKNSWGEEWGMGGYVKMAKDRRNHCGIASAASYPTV

Chain of Rhodesain (Q95PM0 whole entry): as the sequence (Q95PM0 1-450) above

The Ki is the dissociation constant of the complex between target and ligand, obtained from inhibition or displacement. What is called IC50 is the concentration that gives 50% inhibition. Take `COC(=O)/C=C/[C@H](CC(C)C)NC(=O)CN1C(=O)[C@@H](COC(=O)Nc2ccc(Cl)cc2C(F)(F)F)N=C(c2ccccc2)c2ccccc21`: the Ki in experiment [1] is 2.22 µM; in experiment [2] it was 0.87 µM; in experiment [3] it was over 150 µM; in [8], 39.1 µM. For the same compound, the Ratio was 36000 in experiment [4] and 18000 in [5]. Besides, the Ratio Ki in [6] amounted to 5. Besides, in [7], the IC50 was determined as 26.9 µM.
As to `COC(=O)/C=C/CNC(=O)CN1C(=O)[C@@H](COC(=O)Nc2ccc(OC)cc2)N=C(c2ccccc2)c2ccccc21`, the Ki in experiment [1] was found to be 15.1 µM; in experiment [2], 4.3 µM; in [3], 12 µM; in experiment [8], 2.23 µM. In addition, the Ratio in experiment [9] is 12500. Besides, in experiment [6], the Ratio Ki was 5. Further, the IC50 in experiment [7] came out at 33.1 µM.
Consider `CC(C)C[C@H](NC(=O)[C@H]1O[C@@H]1C(=O)O)C(=O)NCCCCN=C(N)N`, for which, in [5], the Ratio turned out to be 1.59e+06.
In the case of `COC(=O)/C=C/CNC(=O)CN1C(=O)[C@@H](COC(=O)Nc2ccc(Cl)cc2C(F)(F)F)N=C(c2ccc(OC)cc2)c2ccccc21`, the Ki in experiment [1] is over 100 µM; in [3] it was 59.9 µM; in experiment [8] it was 10.9 µM. Also, in [6], the Ratio Ki was determined as 5.
`COC(=O)/C=C/CNC(=O)CN1C(=O)[C@@H](COC(=O)NC23CC4CC(CC(C4)C2)C3)N=C(c2ccccc2)c2ccccc21`: the Ki amounted to 0.014 µM in experiment [1], 0.0026 µM in experiment [2], 65 µM in experiment [3] and 13.7 µM in experiment [8]. Moreover, the Ratio in experiment [9] stood at 550; in [4], 4.62e+06; in experiment [5] it was 1.16e+06. In addition, the Ratio Ki in experiment [6] was found to be 5. Besides, the IC50 in experiment [7] worked out at 10.7 µM.
Take `COC(=O)/C=C/CNC(=O)CN1C(=O)[C@@H](COC(=O)Nc2ccc(Cl)cc2C(F)(F)F)N=C(c2ccccc2)c2ccccc21`: the Ki in experiment [1] stood at 0.017 µM; in experiment [2], 0.81 µM. Besides, the Ratio came to 34600 in experiment [4] and 3.57e+06 in [5]. In [6], the Ratio Ki was 5.
As for `COC(=O)/C=C/CNC(=O)CN1C(=O)[C@@H](COC(=O)Nc2ccc(Cl)cc2C(F)(F)F)N=C(c2ccccc2)c2cc(Cl)ccc21`, the Ki in [1] came out at 0.46 µM; in experiment [2], 0.087 µM; in experiment [3], 29.8 µM; in experiment [8], 6.1 µM. The Ratio was found to be 220000 in experiment [4] and 76000 in [5]. In experiment [6], the Ratio Ki amounted to 5. Also, the IC50 in experiment [7] amounted to 28.9 µM.
As to `COC(=O)/C=C/CNC(=O)CN1C(=O)[C@@H](COC(=O)Nc2ccc(Cl)cc2C(F)(F)F)N=C(c2ccc(Br)cc2)c2ccccc21`, the Ki in experiment [1] was 1.56 µM; in [2] it was 0.47 µM; in [3], over 150 µM; in [8], over 150 µM. Also, the Ratio in [4] amounted to 46000; in [5], 24500. In experiment [6], the Ratio Ki was 5. The IC50 in experiment [7] was determined as 6.33 µM.
Take `COC(=O)/C=C/CNC(=O)CN1C(=O)[C@@H](COC(=O)Nc2cccc3ccccc23)N=C(c2ccccc2)c2ccccc21`: the Ki in experiment [1] is 3.48 µM; in experiment [2], 0.93 µM; in [3], 12.2 µM; in experiment [8], 25 µM. In [9], the Ratio is 6400. In addition, the Ratio Ki in experiment [6] turned out to be 5. Besides, the IC50 in experiment [7] was determined as 17.6 µM.
As for `C=CCNC(=O)CN1C(=O)[C@@H](CO)N=C(c2ccccc2)c2ccccc21`, the Ratio Ki in experiment [6] was 5. Further, in experiment [7], the Activity entry was “Dose-dependent effect”.
As for `COC(=O)/C=C/CNC(=O)CN1C(=O)[C@@H](COC(=O)NC2CCCCC2)N=C(c2ccccc2)c2ccccc21`, the Ki in [1] amounted to 89 µM; in experiment [3], 76.5 µM; in experiment [8] it was 12.4 µM. Further, the Ratio Ki in experiment [6] turned out to be 5. The Activity result in experiment [7] was “Dose-dependent effect”.
Consider `CCCCNC(=O)OC[C@H]1N=C(c2ccccc2)c2ccccc2N(CC(=O)NC/C=C/C(=O)OC)C1=O`, for which the values for the Ki in [1], in experiment [3] and in [8] were over 100 µM, 2.7 µM and 20.4 µM, respectively. In addition, the Ratio in experiment [9] came out at 9400. Besides, the Ratio Ki in experiment [6] was 5. Further, the Activity entry in experiment [7] is “Dose-dependent effect”.
